# Test results published in ChEMBL document CHEMBL5724801, “EUbOPEN Chemogenomics Library - Multiplex” (2024).
# “And” between values parts separate entries of the source, which are not always exact repeats. Identical values can stand only once.
# Tested on: Fibroblast
# Experiment: Multiplex assay against human fibroblast
# Type: toxicity, cell-based
# In short: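 Compound was added to live cells that had been stained at seeding with Hoechst33342, BioTracker Green Microtubule Cytoskeleton Dye, MitoTracker Red and Annexin V Alexa Fluor 680, and imaging followed on a CQ1 microscope at 37°C and 5% CO2. CellPathfinder machine-learning gating divided cells into Hoechst high-intensity objects or normal cells, normal cells into healthy, pyknosed or fragmented nuclei, and pyknosed cells into mitotic or apoptotic. Tubulin, mitochondrial-mass and membrane-permeability phenotypes are per cents of healthy-nucleus cells.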
# [1] = 12 h, 1 µM, compound concentration 1 uM
# [2] = 12 h, 10 µM, compound concentration 10 uM
# [3] = 24 h, 1 µM, compound concentration 1 uM
# [4] = 24 h, 10 µM, compound concentration 10 uM
# [5] = 48 h, 1 µM, compound concentration 1 uM
# [6] = 48 h, 10 µM, compound concentration 10 uM
smiles,measurement,setting,value
O=C(NCCNCC(O)COc1ccc(O)cc1)N1CCOCC1.O=C(NCCNCC(O)COc1ccc(O)cc1)N1CCOCC1.O=C(O)/C=C/C(=O)O (stereo not drawn) [XAMOTEROL FUMARATE],Population Apoptotic (%),[1],63% and 43%
same,Population Fragmented Nuclei (%),[1],15% and 23%
same,Population Healthy Nuclei (%),[1],67% and 53%
same,Population Hoechst High Intensity Objects (%),[1],2% and 4%
same,Population Mitochondria Different-Phenotype (%),[1],4% and 7%
same,Population Mitotic Cells (%),[1],36% and 56%
same,Population Normal (%),[1],97% and 95%
same,Population Pyknosed Nuclei (%),[1],17% and 23%
same,Population Tubulin-Different-Phenotype (%),[1],24% and 55%
same,Total Cell Count,[1],114 and 167
same,Population Apoptotic (%),[2],30% and 17%
same,Population Fragmented Nuclei (%),[2],21% and 30%
same,Population Healthy Nuclei (%),[2],64% and 49%
same,Population Hoechst High Intensity Objects (%),[2],4% and 5%
same,Population Membrane Permeable-Phenotype (%),[2],2% and 4%
same,Population Mitochondria Different-Phenotype (%),[2],5% and 11%
same,Population Mitotic Cells (%),[2],70% and 82%
same,Population Normal (%),[2],95% and 94%
same,Population Pyknosed Nuclei (%),[2],14% and 20%
same,Population Tubulin-Different-Phenotype (%),[2],32% and 43%
same,Total Cell Count,[2],143 and 154
same,Population Apoptotic (%),[3],68% and 50%
same,Population Fragmented Nuclei (%),[3],20% and 28%
same,Population Healthy Nuclei (%),[3],63% and 52%
same,Population Hoechst High Intensity Objects (%),[3],1% and 2%
same,Population Mitochondria Different-Phenotype (%),[3],2% and 6%
same,Population Mitotic Cells (%),[3],31% and 50%
same,Population Normal (%),[3],98% and 97%
same,Population Pyknosed Nuclei (%),[3],15% and 19%
same,Population Tubulin-Different-Phenotype (%),[3],25% and 63%
same,Total Cell Count,[3],121 and 149
same,Population Apoptotic (%),[4],62% and 42%
same,Population Fragmented Nuclei (%),[4],20% and 34%
same,Population Healthy Nuclei (%),[4],67% and 54%
same,Population Hoechst High Intensity Objects (%),[4],1%
same,Population Membrane Permeable-Phenotype (%),[4],0% and 5%
same,Population Mitochondria Different-Phenotype (%),[4],0% and 8%
same,Population Mitotic Cells (%),[4],37% and 57%
same,Population Normal (%),[4],98%
same,Population Pyknosed Nuclei (%),[4],12% and 11%
same,Population Tubulin-Different-Phenotype (%),[4],31% and 41%
same,Total Cell Count,[4],135 and 172
same,Population Apoptotic (%),[5],65% and 40%
same,Population Fragmented Nuclei (%),[5],27% and 42%
same,Population Healthy Nuclei (%),[5],57% and 46%
same,Population Hoechst High Intensity Objects (%),[5],1% and 2%
same,Population Membrane Permeable-Phenotype (%),[5],1% and 7%
same,Population Mitochondria Different-Phenotype (%),[5],2% and 4%
same,Population Mitotic Cells (%),[5],35% and 60%
same,Population Normal (%),[5],98% and 97%
same,Population Pyknosed Nuclei (%),[5],15% and 10%
same,Total Cell Count,[5],131 and 140
same,Population Apoptotic (%),[6],56% and 52%
same,Population Fragmented Nuclei (%),[6],25% and 33%
same,Population Healthy Nuclei (%),[6],62% and 54%
same,Population Hoechst High Intensity Objects (%),[6],4% and 3%
same,Population Membrane Permeable-Phenotype (%),[6],1% and 6%
same,Population Mitochondria Different-Phenotype (%),[6],3% and 4%
same,Population Mitotic Cells (%),[6],43% and 47%
same,Population Normal (%),[6],95% and 96%
same,Population Pyknosed Nuclei (%),[6],11%
same,Population Tubulin-Different-Phenotype (%),[6],33% and 48%
same,Total Cell Count,[6],144 and 157
